# ChEMBL document CHEMBL1153176, “2,6-Dithienyl-4-furyl pyridines: Synthesis, topoisomerase I and II inhibition, cytotoxicity, structure-activity relationship, and docking study” (Bioorg Med Chem Lett, 2010)
# Where a name gives a salt, the structure may show the parent alone.
# Assays:
# Bos taurus [1] = species on record: Bos taurus; assay: Inhibition of calf thymus topoisomerase 1-mediated relaxation of supercoiled pBR322 DNA at 100 uM after 30 mins by agarose gel electrophoresis
# Method in brief: (§1)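 Compound at 20 or 100 μM, 37 °C for 30 min. Stopped with SDS/dye mix, run on 1% agarose in TBE for 10 h, stained with ethidium bromide (0.5 μg/mL).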
# DU-145 = assay: Cytotoxicity against human DU145 cells after 3 days; assay type: functional, cell-based; details: DU-145, 72 h
# Method in brief: (§2)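 Cells seeded at 2–4 × 10⁴ per well and held overnight at 37 °C, 5% CO₂ in medium with 10% FBS. On day 1 the medium was replaced with medium holding graded compound concentrations. Absorbance read at 450 nm. IC50 from a four-parameter logistic fit of the 450 nm readings.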
# Bos taurus [2] = species on record: Bos taurus; assay: Inhibition of calf thymus topoisomerase 1-mediated relaxation of supercoiled pBR322 DNA at 20 uM after 30 mins by agarose gel electrophoresis; method in brief: as §1
# HCT-116 = assay: Cytotoxicity against human HCT116 cells after 3 days; assay type: functional, cell-based; details: HCT-116, 72 h; method in brief: as §2
# [3] = biological target: DNA topoisomerase 2-alpha (Homo sapiens) (UniProt P11388); assay: Inhibition of human topoisomerase 2 alpha-mediated relaxation of supercoiled pBR322 DNA at 20 uM after 30 mins by agarose gel electrophoresis
# Method in brief: (§3)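 Human topo II (0.3 U) with 0.2 μg pBR322 in 50 mM Tris–HCl pH 8.0, 120 mM KCl, 10 mM MgCl2, 0.5 mM ATP, 0.5 mM DTT and BSA. Compound at 20 or 100 μM, 37 °C for 30 min. Stopped with 0.77% SDS/77 mM EDTA, run on 1% agarose at 1.5 V/cm for 10 h in TBE, stained with ethidium bromide.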
# MCF7 = assay: Cytotoxicity against human MCF7 cells after 3 days; assay type: functional, cell-based; details: MCF7, 72 h; method in brief: as §2
# [4] = biological target: DNA topoisomerase 2-alpha (Homo sapiens) (UniProt P11388); assay: Inhibition of human topoisomerase 2 alpha-mediated relaxation of supercoiled pBR322 DNA at 100 uM after 30 mins by agarose gel electrophoresis; method in brief: as §3
# MDA-MB-231 = assay: Cytotoxicity against human MDA-MB-231 cells after 3 days; assay type: functional, cell-based; details: MDA-MB-231, 72 h; method in brief: as §2
# HeLa = assay: Cytotoxicity against human HeLa cells after 3 days; assay type: functional, cell-based; details: 72 h; method in brief: as §2
# Chain of DNA topoisomerase 2-alpha (Homo sapiens) (P11388 whole entry): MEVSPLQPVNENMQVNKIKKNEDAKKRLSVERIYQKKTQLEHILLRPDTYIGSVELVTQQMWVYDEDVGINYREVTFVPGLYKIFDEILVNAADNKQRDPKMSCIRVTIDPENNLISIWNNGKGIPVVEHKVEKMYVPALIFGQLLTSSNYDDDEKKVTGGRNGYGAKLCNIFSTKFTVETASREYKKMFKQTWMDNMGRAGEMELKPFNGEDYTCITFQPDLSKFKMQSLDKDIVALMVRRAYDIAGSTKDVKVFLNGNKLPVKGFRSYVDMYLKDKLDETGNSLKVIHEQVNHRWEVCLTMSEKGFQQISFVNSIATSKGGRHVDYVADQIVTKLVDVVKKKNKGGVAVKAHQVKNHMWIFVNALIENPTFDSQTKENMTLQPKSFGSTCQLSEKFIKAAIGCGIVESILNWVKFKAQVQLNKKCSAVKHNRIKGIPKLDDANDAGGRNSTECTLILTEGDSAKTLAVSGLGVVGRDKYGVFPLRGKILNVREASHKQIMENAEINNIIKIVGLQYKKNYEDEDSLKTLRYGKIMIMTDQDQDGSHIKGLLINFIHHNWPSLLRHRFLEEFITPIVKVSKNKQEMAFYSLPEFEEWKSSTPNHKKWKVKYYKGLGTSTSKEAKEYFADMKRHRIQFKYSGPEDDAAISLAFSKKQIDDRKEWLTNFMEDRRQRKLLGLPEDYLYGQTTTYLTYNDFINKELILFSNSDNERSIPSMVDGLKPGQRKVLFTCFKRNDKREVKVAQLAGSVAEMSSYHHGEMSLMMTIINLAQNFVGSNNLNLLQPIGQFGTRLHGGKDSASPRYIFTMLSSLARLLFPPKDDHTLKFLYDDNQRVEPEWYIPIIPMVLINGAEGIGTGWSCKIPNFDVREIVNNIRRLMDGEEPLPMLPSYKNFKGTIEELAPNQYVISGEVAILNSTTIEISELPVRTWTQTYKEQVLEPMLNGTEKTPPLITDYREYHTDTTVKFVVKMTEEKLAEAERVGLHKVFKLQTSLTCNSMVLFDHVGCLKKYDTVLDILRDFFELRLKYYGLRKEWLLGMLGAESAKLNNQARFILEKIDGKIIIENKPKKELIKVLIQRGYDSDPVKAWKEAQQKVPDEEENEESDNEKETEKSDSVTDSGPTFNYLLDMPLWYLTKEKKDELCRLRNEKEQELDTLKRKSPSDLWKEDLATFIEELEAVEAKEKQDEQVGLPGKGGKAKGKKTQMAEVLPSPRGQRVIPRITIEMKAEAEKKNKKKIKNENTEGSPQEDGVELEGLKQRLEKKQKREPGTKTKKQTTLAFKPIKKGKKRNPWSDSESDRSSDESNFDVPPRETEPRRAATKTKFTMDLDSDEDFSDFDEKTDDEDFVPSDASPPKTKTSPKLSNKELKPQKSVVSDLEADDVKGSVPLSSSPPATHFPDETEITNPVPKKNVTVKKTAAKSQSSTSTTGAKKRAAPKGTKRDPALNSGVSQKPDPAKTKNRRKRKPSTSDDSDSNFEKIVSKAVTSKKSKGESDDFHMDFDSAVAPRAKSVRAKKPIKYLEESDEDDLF
SMILES,inhibition (Bos taurus [1]),IC50 (DU-145),inhibition (Bos taurus [2]),IC50 (HCT-116),inhibition [3],IC50 (MCF7),inhibition [4],IC50 (MDA-MB-231),IC50 (HeLa)
Clc1ccc(-c2cc(-c3ccsc3)nc(-c3cccs3)c2)o1,50%,> 100 µM,12%,> 100 µM,7%,> 100 µM,55%,26.8 µM,43.7 µM
Cc1ccc(-c2cc(-c3cccs3)nc(-c3sccc3C)c2)o1,0%,,0%,,15%,,25%,,
Cc1ccsc1-c1cc(-c2ccco2)cc(-c2sccc2C)n1,92%,98.2 µM,88%,> 100 µM,14%,> 100 µM,23%,38.3 µM,35.8 µM
Cc1ccc(-c2cc(-c3ccsc3)nc(-c3ccsc3)c2)o1,0%,,0%,,0%,,5%,,
Cc1ccsc1-c1cc(-c2ccoc2)cc(-c2cccs2)n1,9%,,3%,,7%,,3%,,
Clc1ccc(-c2cc(-c3cccs3)nc(-c3cccs3)c2)o1,42%,88.1 µM,12%,95.5 µM,0%,> 100 µM,35%,54.8 µM,55.2 µM
Cc1ccc(-c2cc(-c3cccs3)nc(-c3cccs3)c2)o1,3%,,0%,,0%,,8%,,
c1csc(-c2cc(-c3ccoc3)cc(-c3cccs3)n2)c1,0%,> 100 µM,0%,50.6 µM,15%,> 100 µM,70%,23.6 µM,8.62 µM
c1coc(-c2cc(-c3ccsc3)nc(-c3ccsc3)c2)c1,0%,,0%,,0%,,32%,,
Cc1ccsc1-c1cc(-c2ccoc2)cc(-c2ccsc2)n1,13%,,0%,,0%,,0%,,
CC[C@@]1(O)C(=O)OCc2c1cc1n(c2=O)Cc2cc3ccccc3nc2-1 [CAMPTOTHECIN],54%,1.46 µM,41%,2.77 µM,,7.42 µM,,1.1 µM,1.85 µM
Clc1ccc(-c2cc(-c3ccsc3)nc(-c3ccsc3)c2)o1,14%,,0%,,0%,,8%,,
Cc1ccc(-c2cc(-c3cccs3)nc(-c3cc(C)sc3C)c2)o1,5%,,0%,,0%,,0%,,
Cc1ccsc1-c1cc(-c2ccco2)cc(-c2ccsc2)n1,52%,> 100 µM,9%,51.1 µM,11%,> 100 µM,58%,41.8 µM,19.2 µM
c1csc(-c2cc(-c3ccoc3)cc(-c3ccsc3)n2)c1,0%,,0%,,1%,,18%,,
c1coc(-c2cc(-c3ccsc3)nc(-c3cccs3)c2)c1,12%,,5%,,0%,,34%,,
Cc1ccc(-c2cc(-c3ccsc3)nc(-c3sccc3C)c2)o1,0%,,0%,,0%,,0%,,
Cc1ccsc1-c1cc(-c2ccco2)cc(-c2cccs2)n1,51%,> 100 µM,12%,56.4 µM,9%,> 100 µM,28%,59.6 µM,17.9 µM
Cc1ccc(-c2cc(-c3ccsc3)nc(-c3cccs3)c2)o1,0%,,0%,,0%,,2%,,
COc1cccc2c1C(=O)c1c(O)c3c(c(O)c1C2=O)C[C@@](O)(C(=O)CO)C[C@@H]3O[C@H]1C[C@H](N)[C@H](O)[C@H](C)O1 [DOXORUBICIN HYDROCHLORIDE],,1.3 µM,,,,,,1.16 µM,1.6 µM
COc1cc([C@@H]2c3cc4c(cc3[C@@H](O[C@@H]3O[C@@H]5CO[C@@H](C)O[C@H]5[C@H](O)[C@H]3O)[C@H]3COC(=O)[C@H]23)OCO4)cc(OC)c1O [ETOPOSIDE],,21.1 µM,,17.9 µM,36%,18 µM,73%,16.9 µM,8.43 µM
Cc1ccsc1-c1cc(-c2ccoc2)cc(-c2sccc2C)n1,30%,,15%,,0%,,0%,,
Cc1ccc(-c2cc(-c3ccsc3)nc(-c3cc(C)sc3C)c2)o1,0%,,0%,,0%,,7%,,
c1cc(-c2cc(-c3ccsc3)nc(-c3ccsc3)c2)co1,0%,,0%,,4%,,12%,,
